One series relates to Artemia salina. Description: Toxicity against brine shrimp by lethality test. It is filed as organism-based. To be noted: in vivo.
The test system of another series is Spodoptera littoralis. Kind of series: Antifeedant activity against Spodoptera littoralis larvae at 10 ug/disk by disk-choice assay. In kind it is functional. In short, it runs like this: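 Disk-choice feeding test with fifth-instar Spodoptera littoralis larvae at 10 µg/disk. Read-out is FR50: treated area eaten divided by 50% of the untreated area, scored when half of the untreated area had been eaten.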

In series [1] the test system is Cladosporium herbarum. Description: Growth inhibition of Cladosporium herbarum at 0.07 mg after 72 hrs. In kind it is functional. As to conditions: read-out: IZ. In short, it runs like this:
(§1)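 TLC bioautography with a given dose applied per spot. Plates were sprayed with Cladosporium herbarum spores (5 × 10^5 cfu) in 4% malt extract medium. Growth-inhibition zones were read after 72 h at 27 °C.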

For series [2], the system named is Cladosporium herbarum. Description: Growth inhibition of Cladosporium herbarum at 0.05 mg after 72 hrs. It is filed as functional. As to conditions: read-out: IZ. In short, it runs like this:
as §1

The subject of series [3] is Cladosporium herbarum. Kind of series: Growth inhibition of Cladosporium herbarum at 0.25 mg after 72 hrs. It is filed as functional. To be noted: read-out: IZ. In short, it runs like this: as §1

A word on the LC50: it is the concentration that kills 50% of the test population. Regarding `COc1ccc(CCc2c(Cl)ccc(O)c2Cl)cc1Cl`, the median lethal concentration (LC50) in the series with Artemia salina worked out at 0.42 ppm. The same compound displayed an FR50 with Spodoptera littoralis of 0.63. For the same compound, the zone of inhibition at 70 µg/disc in the series with Cladosporium herbarum [1] is 12 mm.
In the case of `Oc1ccc(CCc2c(Cl)cc(Cl)c(O)c2Cl)cc1Cl`, the median lethal concentration (LC50) with Artemia salina was 2.39 ppm. The compound also returned an FR50 with Spodoptera littoralis of 0.43. Also, the zone of inhibition at 70 µg/disc in the series on Cladosporium herbarum [1] stood at 20 mm.
`COc1ccc(CCc2c(Cl)cc(Cl)c(O)c2Cl)cc1Cl` gave a 50% lethal concentration (LC50) with Artemia salina of 1.71 ppm. In addition, the zone of inhibition at 50 µg/disc in the series with Cladosporium herbarum [2] turned out to be 0 mm.
Regarding `COc1ccc(CCc2c(Cl)ccc(O)c2Cl)cc1`, the LC50 with Artemia salina was 0.44 ppm. The zone of inhibition at 50 µg/disc in the series with Cladosporium herbarum [2] amounted to 22 mm.
In the series with Artemia salina, `CC(=O)N1CCN(c2ccc(OC[C@H]3CO[C@](Cn4ccnc4)(c4ccc(Cl)cc4Cl)O3)cc2)CC1` [KETOCONAZOLE] showed an LC50 of 14.9 ppm. Moreover, the zone of inhibition at 250 µg/disc in the series with Cladosporium herbarum [3] is 15 mm.
